Measured values taken from article PMC9292928 (British Journal of Pharmacology, 2021).
Entries after “also recorded” stand apart in the source; their conditions may differ. Read-outs that look alike come from different tables or passages of the source.

Legend:
[1] = test system: hyperthermia‐induced seizures in Scn1a +/− mice; experiment: Hyperthermia-induced seizures in Scn1a+/− mice; type: in vivo, mouse; conditions: for Effective (anticonvulsant) dose against hyperthermia-induced seizures: i.p.
How it was run: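 Male and female Scn1a+/− F1 mice (congenic 129S6 heterozygotes × C57BL/6J), P14–16, got a single i.p. dose of vehicle or test compound, n = 12–18. Pretreatment time was set per compound from time-to-peak data (15–120 min), with matched vehicle controls. A rectal probe went in 15 min before, followed by 5-min acclimation. Core temperature was raised 0.5°C every 2 min until the first clonic convulsion with loss of posture, or to 42.5°C held 3 min. Thresholds were compared by log-rank Mantel–Cox.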

[2] = Solubility of dosing preparations; type: physicochemical; conditions: for State of dosing preparation: ethanol:Tween 80:saline (1:1:18), 10 ml·kg−1, CBGV 100, CBDV 60, CBG 30 mg·kg−1; for Aqueous solubility: reason for not testing 100 mg·kg−1
[3] = Plasma concentrations in experimental Scn1a+/− mice; type: in vivo, mouse
How it was run: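 Acute cohorts (n = 5–10) were anaesthetised with isoflurane directly after the hyperthermia protocol, and whole blood was taken by cardiac puncture. Plasma was stored at −80°C. Subchronic cohorts received drug orally in chow, with plasma collected on P31 within 30 min of lights on. Clobazam pretreatment was 30 min and test compound pretreatment 45 min before the hyperthermia time point.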

[4] = test system: spontaneous GTCS and survival of Scn1a +/− mice; experiment: Spontaneous seizures; type: in vivo, mouse
How it was run: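 Male and female Scn1a+/− mice were primed with one hyperthermia-induced seizure at P18. They were cooled on a pad to a 37°C core temperature at the onset of clonic convulsion. Test compound was then given subchronically in chow. Spontaneous GTCS were counted blind from continuous video over 60 h, and dosing continued to P30 for survival. Seizure-free proportion was analysed by Fisher's exact test; frequency by one-way ANOVA with Dunnett's test.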

MES‐induced seizures = conditions: ref Hawkins et al., 2017; Luszczki et al., 2003; Miller et al., 1986; cited from earlier work
Scn1a +/− mice = conditions: ref Hawkins et al., 2017; Luszczki et al., 2003; Miller et al., 1986; cited from earlier work
GPR55 [5] = molecular target: T1, GPR55 (Homo sapiens, UniProt Q9Y2T6); experiment: GPR55 ERK phosphorylation assay in HEK293 cells; type: cell-based; conditions: for EC80 concentration for GPR55 activation (pERK): agonist alone
T1 sequence (Q9Y2T6 whole entry): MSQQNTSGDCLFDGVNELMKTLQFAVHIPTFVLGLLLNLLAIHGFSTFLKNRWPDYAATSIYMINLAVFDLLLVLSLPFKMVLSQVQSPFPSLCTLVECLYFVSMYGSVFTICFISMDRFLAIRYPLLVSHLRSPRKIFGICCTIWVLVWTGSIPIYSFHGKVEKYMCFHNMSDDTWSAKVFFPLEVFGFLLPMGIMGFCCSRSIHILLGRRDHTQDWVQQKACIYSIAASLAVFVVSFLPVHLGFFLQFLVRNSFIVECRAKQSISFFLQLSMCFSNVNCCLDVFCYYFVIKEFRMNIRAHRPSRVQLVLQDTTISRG

[6] = test system: hyperthermia‐induced seizures in Scn1a +/− mice; conditions: cited from earlier work
[7] = test system: pentylenetetrazole (PTZ)‐induced seizures; conditions: ref Hill et al., 2010; cited from earlier work
cannabinoid CB2 receptor = cannabinoid CB2 receptor (Homo sapiens, UniProt P34972); experiment: Eurofins DiscoverX PathHunter β-arrestin GPCR screen, CB2; type: cell-based; conditions: 3 μM
cannabinoid CB2 receptor, sequence (P34972 whole entry): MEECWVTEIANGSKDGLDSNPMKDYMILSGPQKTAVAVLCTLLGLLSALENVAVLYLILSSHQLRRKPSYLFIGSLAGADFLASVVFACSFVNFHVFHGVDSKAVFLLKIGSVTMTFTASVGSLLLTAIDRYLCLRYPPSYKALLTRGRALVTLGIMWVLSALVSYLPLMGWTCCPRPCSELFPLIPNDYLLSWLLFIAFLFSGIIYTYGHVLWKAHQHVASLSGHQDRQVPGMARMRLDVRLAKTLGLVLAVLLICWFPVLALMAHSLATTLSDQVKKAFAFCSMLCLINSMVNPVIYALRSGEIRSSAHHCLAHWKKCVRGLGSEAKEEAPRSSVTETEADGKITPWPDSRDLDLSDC

[8] = ref Anderson, Low, et al., 2019; cited from earlier work
cannabinoid CB1 receptor = cannabinoid CB1 receptor (Homo sapiens, UniProt P21554); experiment: Eurofins DiscoverX PathHunter β-arrestin GPCR screen, CB1; type: cell-based; conditions: 3 μM
cannabinoid CB1 receptor, sequence (P21554 whole entry): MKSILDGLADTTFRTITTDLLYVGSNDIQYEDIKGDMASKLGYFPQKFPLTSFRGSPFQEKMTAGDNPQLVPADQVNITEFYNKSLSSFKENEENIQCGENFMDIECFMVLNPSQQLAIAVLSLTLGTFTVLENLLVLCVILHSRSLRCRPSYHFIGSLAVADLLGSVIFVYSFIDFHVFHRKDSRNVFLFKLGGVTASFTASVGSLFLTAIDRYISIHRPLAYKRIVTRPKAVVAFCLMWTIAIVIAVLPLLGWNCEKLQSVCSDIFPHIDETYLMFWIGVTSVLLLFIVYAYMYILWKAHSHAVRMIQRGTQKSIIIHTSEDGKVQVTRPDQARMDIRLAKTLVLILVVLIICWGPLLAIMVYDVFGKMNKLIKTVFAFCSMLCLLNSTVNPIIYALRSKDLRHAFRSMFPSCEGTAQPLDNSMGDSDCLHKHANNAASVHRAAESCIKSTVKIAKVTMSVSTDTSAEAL

human TRPV1 = human TRPV1 (Homo sapiens, UniProt Q8NER1); experiment: TRPV1 intracellular calcium assay; type: cell-based
human TRPV1, sequence (Q8NER1 whole entry): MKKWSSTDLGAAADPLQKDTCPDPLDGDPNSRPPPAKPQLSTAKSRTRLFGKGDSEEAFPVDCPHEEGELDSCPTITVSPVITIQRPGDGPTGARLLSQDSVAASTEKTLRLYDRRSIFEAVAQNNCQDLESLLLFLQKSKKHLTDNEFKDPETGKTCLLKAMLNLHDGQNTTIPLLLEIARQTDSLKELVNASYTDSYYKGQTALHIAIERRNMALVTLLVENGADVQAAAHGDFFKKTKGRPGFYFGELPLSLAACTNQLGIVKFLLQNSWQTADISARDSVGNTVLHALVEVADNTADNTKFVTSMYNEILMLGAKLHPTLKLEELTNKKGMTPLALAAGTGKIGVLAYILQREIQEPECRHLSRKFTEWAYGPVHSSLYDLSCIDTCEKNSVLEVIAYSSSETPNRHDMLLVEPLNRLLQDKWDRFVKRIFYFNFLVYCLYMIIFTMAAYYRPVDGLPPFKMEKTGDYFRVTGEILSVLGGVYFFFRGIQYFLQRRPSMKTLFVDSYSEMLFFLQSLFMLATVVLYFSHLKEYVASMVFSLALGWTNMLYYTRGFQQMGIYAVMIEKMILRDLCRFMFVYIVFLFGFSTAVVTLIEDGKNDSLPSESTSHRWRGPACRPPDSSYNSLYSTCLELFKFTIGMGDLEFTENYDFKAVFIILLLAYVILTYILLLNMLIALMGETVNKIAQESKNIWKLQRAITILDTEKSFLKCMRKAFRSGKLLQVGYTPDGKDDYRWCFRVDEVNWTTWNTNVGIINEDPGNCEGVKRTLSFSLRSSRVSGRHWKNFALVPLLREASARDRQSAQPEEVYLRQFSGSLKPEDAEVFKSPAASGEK

[9] = molecular target: T2, concatenated human γ2–β2–α1–β2–α1 GABA receptor (Homo sapiens, UniProt P14867+P18507+P47870); experiment: Two-electrode voltage clamp, GABA-evoked currents in Xenopus oocytes; type: cell-based
T2 sequence (P14867 28-456): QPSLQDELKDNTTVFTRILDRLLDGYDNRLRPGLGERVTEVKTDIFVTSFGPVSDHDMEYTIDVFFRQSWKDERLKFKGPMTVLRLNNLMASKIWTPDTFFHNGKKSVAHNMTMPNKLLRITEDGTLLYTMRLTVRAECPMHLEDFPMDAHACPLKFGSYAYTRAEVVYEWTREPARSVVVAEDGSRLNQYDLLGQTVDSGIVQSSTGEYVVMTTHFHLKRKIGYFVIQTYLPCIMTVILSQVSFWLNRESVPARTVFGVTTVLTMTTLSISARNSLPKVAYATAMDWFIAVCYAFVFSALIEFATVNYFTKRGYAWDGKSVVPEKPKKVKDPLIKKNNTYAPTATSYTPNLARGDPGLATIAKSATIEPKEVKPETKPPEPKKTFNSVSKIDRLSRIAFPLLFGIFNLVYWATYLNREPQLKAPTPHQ
T2 sequence (P47870 26-512): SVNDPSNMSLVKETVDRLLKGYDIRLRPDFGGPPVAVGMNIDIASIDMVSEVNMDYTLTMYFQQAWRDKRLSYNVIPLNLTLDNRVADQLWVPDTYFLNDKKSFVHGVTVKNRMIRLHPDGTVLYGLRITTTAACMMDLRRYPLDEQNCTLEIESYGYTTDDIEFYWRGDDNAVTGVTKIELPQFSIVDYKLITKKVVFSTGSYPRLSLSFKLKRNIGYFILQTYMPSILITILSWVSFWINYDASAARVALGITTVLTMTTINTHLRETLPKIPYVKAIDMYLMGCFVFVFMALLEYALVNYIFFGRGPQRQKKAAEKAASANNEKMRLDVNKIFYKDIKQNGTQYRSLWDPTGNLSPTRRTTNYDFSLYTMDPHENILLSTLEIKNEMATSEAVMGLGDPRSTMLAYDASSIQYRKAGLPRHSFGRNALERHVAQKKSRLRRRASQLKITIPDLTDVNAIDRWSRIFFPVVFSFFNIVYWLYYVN
T2 sequence (P18507 40-475): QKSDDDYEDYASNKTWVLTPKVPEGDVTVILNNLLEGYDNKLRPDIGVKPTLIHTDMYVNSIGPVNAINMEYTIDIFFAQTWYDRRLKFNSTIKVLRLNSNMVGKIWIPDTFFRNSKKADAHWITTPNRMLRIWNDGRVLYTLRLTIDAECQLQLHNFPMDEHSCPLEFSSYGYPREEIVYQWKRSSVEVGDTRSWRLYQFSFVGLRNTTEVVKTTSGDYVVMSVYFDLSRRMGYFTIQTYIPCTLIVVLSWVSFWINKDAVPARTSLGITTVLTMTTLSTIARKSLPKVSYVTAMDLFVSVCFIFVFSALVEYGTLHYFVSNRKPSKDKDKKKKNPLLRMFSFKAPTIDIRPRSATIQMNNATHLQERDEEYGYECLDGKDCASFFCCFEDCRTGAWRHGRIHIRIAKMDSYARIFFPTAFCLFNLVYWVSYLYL
How it was run: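 Two-electrode voltage clamp used Xenopus oocytes expressing concatenated human γ2–β2–α1–β2–α1 receptors. GABA (15 μM) was applied three times with 7–12 min washout, and currents were normalised to the mean of the last two applications. Preincubation was 60 s. Per cent modulation came from a published equation, and the Hill equation fit gave Imax and EC50, n = 5.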

[10] = test system: 6‐Hz threshold test, Swiss male mice; experiment: 6-Hz threshold test; type: in vivo, mouse; conditions: n = 12; for CC50 vs vehicle, 6-Hz threshold test: 45 min pretreatment
GPR55 [11] = molecular target: T1, GPR55; experiment: Eurofins DiscoverX PathHunter β-arrestin GPCR screen, GPR55; type: cell-based; conditions: 3 μM
[12] = test system: 168 GPCRs and 74 orphan GPCRs; experiment: Eurofins DiscoverX PathHunter β-arrestin GPCR screen; type: cell-based; conditions: 3 μM
[13] = molecular target: T2, concatenated human γ2–β2–α1–β2–α1 GABA receptor; experiment: GABAA receptor desensitization assay in Xenopus oocytes; type: cell-based; conditions: 10 μM CBGA, 180-s preincubation, 1 mM GABA; 103 ± 3% without preincubation
[14] = test system: MES threshold test, Swiss male mice; experiment: Maximal electroshock; type: in vivo, mouse; conditions: 300 mg·kg−1, 15 min prior, n = 12
How it was run: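 Swiss male mice, n = 12; the positive control was given 15 min before shock. Corneal electroshocks were 60 Hz, 0.4 s, 0.5-ms rectangular pulses, starting at 50 mA. A blinded observer scored GTCS with full hindlimb extension (hindlimbs at 180° to torso).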

[15] = 30 mg·kg−1 single i.p., Scn1a+/− mice P14–16
[16] = acute i.p., CBGA 30 mg·kg−1 + clobazam 1 mg·kg−1
[17] = over all doses tested, single i.p., Scn1a+/− mice P14–16
[18] = 100 mg·kg−1 single i.p., Scn1a+/− mice P14–16
[19] = Scn1a+/− mice, ref Anderson et al., 2021

In the case of C=C(C)[C@@H]1CCC(C)=C[C@H]1c1c(O)cc(CCC)cc1O [CBDV, cannabidivarin], the “Temperature threshold for GTCS induced by hyperthermia vs vehicle” value (“Temperature threshold … vs vehicle” below) [1, 15] is reported as “increase in GTCS temperature threshold”, the “State of dosing preparation” value [2] is reported as “near solubility limits” and the Aqueous solubility [2] is reported as “poor aqueous solubility”.

With CN1C(=O)CC(=O)N(c2ccccc2)c2cc(Cl)ccc21 [clobazam, reference compound] the “Plasma clobazam concentrations on CBGA co-administration” value [3, 16] was “did not affect”, the “Spontaneous GTCS frequency” value ([4]; 80 mg clobazam·kg−1 chow, oral, 60-h recording) was “significantly reducing” and the “Survival to P30” value ([4]; clobazam 80 mg·kg−1 chow alone or plus CBGA 1400 mg·kg−1 chow) was “neither treatment had any effect”. For the same compound, the “Proportion of mice displaying GTCS” value ([4]; clobazam 80 mg·kg−1 chow alone or plus CBGA 1400 mg·kg−1 chow, controls 63%) was 35% and the “Temperature threshold … vs vehicle” value ([1]; 1 mg·kg−1 single i.p., Scn1a+/− mice) was “significantly elevated”.

For Nc1nnc(-c2cccc(Cl)c2Cl)c(N)n1 [Lamotrigine], the “Effect against MES-induced seizures” value (MES‐induced seizures) is listed as “anticonvulsant” and the “Effect on seizures in Scn1a+/− mice” value (Scn1a +/− mice) is listed as “proconvulsant”.

With CCCc1cc(O)c(C/C=C(\C)CCC=C(C)C)c(O)c1 [CBGV, cannabigerivarin] the “Temperature threshold … vs vehicle” value [1, 17] was “Neither cannabigerol (CBG) nor cannabigerivarin (CBGV) affected thresholds” and the “State of dosing preparation” value [2] was “suspension”.

In the case of CCCCCc1cc(O)c(C/C=C(\C)CCC=C(C)C)c(O)c1 [CBG, cannabigerol], the “Mice seizure free (protected from GTCS)” value ([1]; 0.3 mg·kg−1 i.p., n = 12–18 per group) is reported as “four”, the “Temperature threshold … vs vehicle” value [1, 17] is reported as “Neither cannabigerol (CBG) nor cannabigerivarin (CBGV) affected thresholds” and the “State of dosing preparation” value [2] is reported as “near solubility limits”. For the same compound, the Aqueous solubility [2] was “poor aqueous solubility”.

For CCCc1cc(O)c(C/C=C(\C)CCC=C(C)C)c(O)c1C(=O)O [CBGVA, cannabigerovarinic acid], the “Temperature threshold … vs vehicle” value [1, 18] was “significantly elevated” and the “Effective (anticonvulsant) dose against hyperthermia-induced seizures” value (“Effective (anticonvulsant) dose” below) ([1]; Scn1a+/− mice) was 100 mg/kg.

For “lysophosphatidylinositol [LPI, reference compound]”, the “EC80 concentration for GPR55 activation (pERK)” value (GPR55 [5]) was 4 μM.

For C=C(C)[C@@H]1CCC(C)=C[C@H]1c1c(O)cc(CCCCC)cc1O [CBD, cannabidiol], the “Effect against hyperthermia-induced seizures” value ([6]; 100 mg·kg−1, ref Anderson, Absalom, et al., 2019, Anderson et al., 2020, Kaplan et al., 2017) is given as “anticonvulsant”.

For CCCc1cc(O)c2c(c1)OC(C)(C)[C@@H]1CCC(C)=C[C@@H]21 [Δ^9‐THCV, tetrahydrocannabivarin], the “Effect against PTZ-induced seizures” value [7] is listed as “anticonvulsant effects” and the “Temperature threshold … vs vehicle” value ([1]; 3 mg·kg−1 single i.p., Scn1a+/− mice P14–16) is listed as “proconvulsant”.

With CCCCCc1cc(O)c(C/C=C(\C)CCC=C(C)C)c(O)c1C(=O)O [CBGA, cannabigerolic acid] the “Plasma concentration of CBGA on cotreatment with clobazam” value [3, 16] was “significantly increased”, the “Plasma CBGA concentrations on cotreatment with clobazam” value ([3]; subchronic, chow) was “no effect” and the “Effect at cannabinoid CB2 receptor” value (cannabinoid CB2 receptor) was “did not affect”. For the same compound, the Brain penetration [8] was 2%, the “Brain–plasma ratio” value [8] was 0.02 and the “Effect at cannabinoid CB1 receptor” value (cannabinoid CB1 receptor) was “did not affect”. The IC50 (human TRPV1) was 22 µM, the Non-specific calcium influx (human TRPV1; 30 and 100 μM CBGA, wildtype and TRPV1-expressing cells) was “non‐specific increase in intracellular calcium” and the “Agonist activity at TRPV1” value (human TRPV1; calcium influx) was “did not display agonist activity”. The “Modulation of GABA-evoked currents at high concentration” value ([9]; 30 μM CBGA, GABA 15 μM) was “substantially reduced”, the EC50 ([9]; EC50, positive modulation of GABA-evoked currents, GABA 15 μM) was 0.91 µM and the Emax ([9]; read-out: Maximum modulation of GABA-evoked peak currents (E max)) was 271 ± 40%. For the same compound, the “Spontaneous GTCS frequency” value ([4]; 2500 mg·kg−1 chow, oral subchronic, 60-h recording) was “significantly increased”, the “Survival to P30 relative to controls” value ([4]; 1400 and 2500 mg·kg−1 chow, oral) was “did not differ” and the “Proportion of mice experiencing GTCS during observation period” value ([4]; 1400 and 2500 mg·kg−1 chow, oral subchronic, 60-h recording) was “Neither dose of CBGA affected”. For the same compound, the “CC50 vs vehicle, 6-Hz threshold test” value ([10]; 10 mg·kg−1 i.p.) was “significantly lower”, the “CC50 vs vehicle, 6-Hz threshold test” value ([10]; 30 mg·kg−1 i.p.) was “significantly lower” and the “CC50 vs vehicle, 6-Hz threshold test” value ([10]; 100 mg·kg−1 i.p.) was “did not differ from vehicle”. For the same compound, the “Agonist activity at GPR55” value (GPR55 [11]) was “not an agonist”, the “Agonist or antagonist activity at 242 GPCRs” value [12] was “No agonist or antagonist activity” and the “Temperature threshold … vs vehicle” value [1, 15] was “anticonvulsant; also recorded: significantly elevated”. The “Temperature threshold … vs vehicle” value [1, 18] was “anticonvulsant”, the “Effective (anticonvulsant) dose” value ([1]; Scn1a+/− mice) was 30 mg/kg and the “Temperature threshold … vs vehicle” value [1, 17] was “dose‐dependently increased”. For the same compound, the “Peak GABA current after preincubation (percentage of GABA response)” value [13] was 31 ± 11%, the IC50 (GPR55 [5]; IC50, inhibition of GPR55 activation, rounded value of the discussion) was about 5 µM and the IC50 (GPR55 [5]; IC50, inhibition of LPI-mediated GPR55 activity (pERK), LPI 4 μM (EC80)) was 5.7 µM. The IC50 (GPR55 [5]; IC50, inhibition of ML-186-mediated GPR55 activity (pERK), ML-186 0.45 μM (EC80)) was 4.8 µM and the “Mode of antagonism at GPR55” value (GPR55 [5]; ML-186 concentration–response curves with varying CBGA) was “non‐competitive antagonist”.

For CCCCCc1cc2c(c(O)c1C(=O)O)C=CC(C)(CCC=C(C)C)O2 (stereo not drawn) [CBCA, cannabichromenic acid], the “Effect against hyperthermia-induced seizures” value [6, 19] is given as “anticonvulsant effects”.

With O=C1CC(=O)N(c2ccccc2)c2cc(Cl)ccc2N1 [N‐desmethylclobazam] the “Plasma concentrations of N-desmethylclobazam on CBGA co-administration” value [3, 16] was “reduced” and the “Plasma concentrations of N-desmethylclobazam when clobazam combined with CBGA” value ([3]; subchronic, chow) was “significantly lower”.

With CCCC(CCC)C(=O)O [valproic acid, reference compound] the “Protection against seizure activity, MES threshold test” value [14] was 100% and the “Protection against seizure activity, 6-Hz threshold test” value ([10]; 300 mg·kg−1, 15 min prior) was 100%.

For CCCc1cc2c(c(O)c1C(=O)O)C=CC(C)(CCC=C(C)C)O2 (stereo not drawn) [CBCVA, cannabichromevarinic acid], the “Effect against hyperthermia-induced seizures” value [6, 19] is listed as “anticonvulsant effects”.

With COc1ccc(S(=O)(=O)N2CCOCC2)cc1NC(=O)c1cc2c(s1)CCCC2 [ML‐186, reference compound] the “EC80 concentration for GPR55 activation (pERK)” value (GPR55 [5]) was 0.45 μM.

In the case of C=C(C)[C@@H]1CCC(C)=C[C@H]1c1c(O)cc(CCC)c(C(=O)O)c1O [CBDVA, cannabidivarinic acid], the “Temperature threshold … vs vehicle” value [1, 18] is reported as “significantly elevated” and the “Effective (anticonvulsant) dose” value ([1]; Scn1a+/− mice) is reported as 100 mg/kg.
